Data taken from publication PMC5521815 (ACS chemical biology, 2016).
“Also recorded” adds a separate entry of the source.

Key:
E. coli [1] = assay: Radial diffusion assay in the presence of RBCs and/or serum; assay type: cell-based, Escherichia coli; details: RBCs up to 1x10^9 cells/ml, 30 min 37°C; result in words
Summary of the method: (§1)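 Log-phase (TSB) E. coli ATCC 25922 or S. aureus ATCC 25923, 8 × 10^6 CFU in 20 mL underlay agarose with 3 mm wells. Test peptide at 20 μM was preincubated 30 min at 37 °C with washed human O+ RBCs and/or filtered serum at 2–20% of whole blood (1 × 10^8–1 × 10^9 cells/mL). 10 μL per well, 3 h at 37 °C, overlay, overnight; inhibition zones imaged.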

S. aureus = assay: Radial diffusion assay in the presence of RBCs; assay type: cell-based, Staphylococcus aureus; details: RBCs up to 1x10^9 cells/ml, 30 min 37°C; result in words
Summary of the method: as §1

[2] = test system: Escherichia coli strain ATCC 25922; assay: Broth dilution MIC; assay type: cell-based; details: result in words; for Activity (MIC) in broth dilution against E. coli: absence of RBCs, 5x10^5 CFU/ml, overnight 37°C
human RBC = assay: Hemolysis of human RBCs; assay type: cell-based; details: result in words; for Hemolysis, propensity to lyse human RBCs: 1x10^8 human RBC/ml, 100 μM peptide, 37° C, 1 hour; for Selectivity (antimicrobial activity relative to host cell toxicity): represented by hemolysis at 100 μM peptide
[3] = test system: Staphylococcus aureus strain ATCC 25923; assay: Broth dilution MIC; assay type: cell-based; details: absence of RBCs; 5x10^5 CFU/ml, overnight 37°C; result in words
[4] = test system: Staphylococcus aureus strain ATCC 25923; details: result in words; cited from earlier work
[5] = test system: Escherichia coli strain ATCC 25922; details: result in words; cited from earlier work
E. coli [6] = assay: Number of bound peptides required to kill E. coli; assay type: cell-based, Escherichia coli; details: calculated from sterilization limit and binding curve
Pseudomonas aeruginosa = details: result in words; cited from earlier work

With `[H]/N=C(/N)N[C@H]1[C@H](O)[C@@H](O)[C@H](O[C@@H]2O[C@@H](C)[C@](O)(C=O)[C@H]2O[C@@H]2O[C@@H](CO)[C@H](O)[C@@H](O)[C@@H]2NC)[C@@H](N/C(N)=N\[H])[C@@H]1O` [streptomycin] the “Effect of preincubation with RBCs on radial diffusion activity” value (E. coli [1]) was “not affected significantly”.

With `CN[C@H](CC(C)C)C(=O)N[C@H]1C(=O)N[C@@H](CC(N)=O)C(=O)N[C@H]2C(=O)N[C@H]3C(=O)N[C@H](C(=O)N[C@H](C(=O)O)c4cc(O)cc(O)c4-c4cc3ccc4O)[C@H](O)c3ccc(c(Cl)c3)Oc3cc2cc(c3O[C@@H]2O[C@H](CO)[C@@H](O)[C@H](O)[C@H]2O[C@H]2C[C@](C)(N)[C@H](O)[C@H](C)O2)Oc2ccc(cc2Cl)[C@H]1O` [vancomycin] the “Effect of preincubation with RBCs on radial diffusion activity” value (S. aureus) was “not affected significantly”.

In the case of GIGKFLHSAKKFGK-AFVGEIMNS [magainin II], the “Activity (MIC) in broth dilution against E. coli” value [2] is reported as “active only against E. coli”, the “Hemolysis, propensity to lyse human RBCs” value (human RBC) is reported as “near zero propensity to lyse dilute human RBCs” and the “Selectivity (antimicrobial activity relative to host cell toxicity)” value (human RBC) is reported as “highly selective”. The “Activity (MIC) in broth dilution against S. aureus” value [3] was “active only against E. coli”.

With GIGKFLKKAKK-FGKAFVKILKK-NH2 [MSI-78] the “Selectivity (antimicrobial activity relative to host cell toxicity)” value (human RBC) was “moderately high selectivity”.

In the case of ILPWKWPWWPWRR-NH2 [indolicidin], the “Selectivity (antimicrobial activity relative to host cell toxicity)” value (human RBC) is reported as “poor selectivity; also recorded: very poor selectivity”.

With “KWKLFKKIEKVGQN-IRDGIIKAGPAVAVVGQATQIAK [cecropin A]” the “Activity (MIC) in broth dilution against E. coli” value [2] was “highly active”, the “Hemolysis, propensity to lyse human RBCs” value (human RBC) was “near zero propensity to lyse dilute human RBCs” and the “Selectivity (antimicrobial activity relative to host cell toxicity)” value (human RBC) was “highly selective; also recorded: most selective in our set”. The “Activity (MIC) in broth dilution against S. aureus” value [3] was “not against S. aureus”.

In the case of “LLGDFFRKSKEKIGKEFKRIVQRIKDFLRNLVPRTES [LL-37]”, the “Activity in sterilization assay against S. aureus (known)” value [4] is given as “undetectable against S. aureus” and the “Activity in sterilization assay against E. coli (known)” value [5] is given as “poor against E. coli”.

For RRGWALRLVLAY-NH2 [ARVA-L], the “Host cell effect on MIC without preincubation with host cells” value ([2]; compared with preincubation, organism not stated) was “much smaller” and the “Selectivity (antimicrobial activity relative to host cell toxicity)” value (human RBC) was “fair selectivity”.

In the case of RRGWALRLVLAY-NH2 [ARVA], the “Bound peptides per bacterial cell required for sterilization (no surviving CFUs)” value (E. coli [6]) is reported as > 1x10^8 peptides per bacterial cell.

For RRWVRRVRRWVRRVVR-VVRRWVRR [WLBU2], the “Activity in whole blood against Pseudomonas aeruginosa” value (Pseudomonas aeruginosa) is given as “retained activity in whole blood”.

With melittin the “Hemolysis, propensity to lyse human RBCs” value (human RBC) was “highly hemolytic”, the “Selectivity (antimicrobial activity relative to host cell toxicity)” value (human RBC) was “completely non-selective; also recorded: least selective peptide by far” and the “Selectivity (antimicrobial activity relative to host cell toxicity)” value (human RBC; listed as Melittin) was “entirely non-selective”.
